# From ChEMBL document CHEMBL1126276, “Synthesis and antimalarial properties of 1-imino derivatives of 7-chloro-3-substituted-3,4-dihydro-1,9(2H,10H)-acridinediones and related structures” (J Med Chem, 1992)
# Several values for one entry are separate records, joined by “and”; a condition that tells them apart may be missing. Identical values can stand only once.
# What was measured:
# Type in all cases: functional
# [1] = test system: Plasmodium berghei; assay: Antimalarial activity in Plasmodium berghei infected mice (Mus musculus) after 40 mg/kg subcutaneous dose
# Procedure, shortened: (§1)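 […] in mice infected with a normal drug-sensitive P. berghei strain. Compound dissolved or suspended in sesame or peanut oil, given as a single subcutaneous dose 72 h postinfection.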
# [2] = test system: Plasmodium berghei; assay: Antimalarial activity in Plasmodium berghei infected mice (Mus musculus) after 160 mg/kg subcutaneous dose; procedure, shortened: as §1
# [3] = test system: Plasmodium berghei; assay: Antimalarial activity Plasmodium berghei infected mice (Mus musculus) after 640 mg/kg subcutaneous dose; procedure, shortened: as §1
# [4] = test system: Plasmodium berghei; assay: Antimalarial activity in Plasmodium berghei infected mice (Mus musculus) after 80 mg/kg subcutaneous dose; procedure, shortened: as §1
# [5] = test system: Plasmodium berghei; assay: Antimalarial activity in Plasmodium berghei infected mice (Mus musculus) after subcutaneous 640 mg/kg dose
# Procedure, shortened: (§2)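 Normal drug-sensitive P. berghei strain in mice. Compound dissolved or suspended in sesame or peanut oil, given parenterally as a single subcutaneous dose 72 h postinfection.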
# [6] = test system: Plasmodium berghei; assay: Antimalarial activity in Plasmodium berghei infected mice (Mus musculus) after subcutaneous 160 mg/kg dose; procedure, shortened: as §2
# [7] = test system: Plasmodium berghei; assay: Antimalarial activity in Plasmodium berghei infected mice (Mus musculus) after subcutaneous 320 mg/kg dose; procedure, shortened: as §2
# [8] = test system: Plasmodium berghei; assay: Antimalarial activity in Plasmodium berghei infected mice (Mus musculus) after 20 mg/kg subcutaneous dose; procedure, shortened: as §1
SMILES,Delta mean survival time [1],Delta mean survival time [2],Delta mean survival time [3],Delta mean survival time [4],No. of cured mice [5],No. of cured mice [6],No. of cured mice [7],Delta mean survival time [8],Delta mean survival time ([4]; 80 mg/kg)
COc1cc(C2C/C(=N\CCCN3CCCC3)c3c(n(O)c4ccc(Cl)cc4c3=O)C2)cc(OC)c1OC (centres undefined),0.2,0.6,6.4,,,,,,
CC(C)C1CC(=O)c2c(n(C)c3ccccc3c2=O)C1 (centres undefined),-0.2,0.2,0.5,,,,,,
CCN(CC)CCOc1ccc(C2CC(=O)c3c(n([O-])c4ccc(Cl)cc4c3=O)C2)cc1.[Na+] (centres undefined),,1.5,5.3,,,,,,
CCCCCCC/N=C1\CC(c2cccc(C(F)(F)F)c2)Cc2c1c(=O)c1cc(Cl)ccc1n2O (centres undefined),,5,,2.8,5,3,5,,
CN(C)CCC/N=C1\CC(c2ccc(C(F)(F)F)cc2)Cc2nc3cccc(Cl)c3c(O)c21 (centres undefined),7.7,24.9,,,5,4,,,
CN1CCN(CCC/N=C2\CC(c3ccc(Cl)c(Cl)c3)Cc3c2c(=O)c2cc(Cl)ccc2n3O)CC1 (centres undefined),7.4,,,,5,5,5,,
CC1(C)CC(=O)c2c(nc3ccccc3c2O)C1,3.8,5.6,,,5,2,,,
O=C1CC(c2cccc(C(F)(F)F)c2)Cc2c1c(=O)c1cc(Cl)ccc1n2O (centres undefined),8.8,13.4,,12.1,5,3,5,6,
O=C1CC(c2ccc(C(F)(F)F)cc2)Cc2nc3ccc(C(F)(F)F)cc3c(O)c21 (centres undefined),0.1,0.1,-0.1,,,,,,
CCc1ccc2nc3c(c(O)c2c1)C(=O)CC(c1ccc(C(F)(F)F)cc1)C3 (centres undefined),0,0.4,0.2,,,,,,
COc1ccccc1C1CC(=O)c2c(nc3ccc(Cl)cc3c2O)C1 (centres undefined),8.3,0.7,,,5,4,,,
CC1(C)CC(=O)c2c(nc3ccc(Cl)cc3c2O)C1,,,,,4,,3,,
O=C1CC(c2ccc(C(F)(F)F)cc2)Cc2nc3ccccc3c(O)c21 (centres undefined),4.6,10.8,,8.2,5,4,5,2.7,
CN(C)CCC/N=C1\CC(c2ccc(C(F)(F)F)cc2)Cc2nc3c(Cl)cc(Cl)cc3c(O)c21 (centres undefined),6.3,8,,8.2,5,4,5,,
O=C1CC(c2ccc(C(F)(F)F)cc2)Cc2nc3ccc(F)cc3c(O)c21 (centres undefined),7.1,8.9,,,5,,,,
CN(C)CCC/N=C1\CC(c2ccc(C3CCCCC3)cc2)Cc2c1c(=O)c1cc(Cl)ccc1n2O (centres undefined),5,9.4,,,5,3,,,
O=C1CC(c2ccc(Cl)c(Cl)c2)Cc2c1c(=O)c1c(Cl)c(Cl)ccc1n2O (centres undefined),,0.1,0.3,,,,,,
CCCC/N=C1\CC(c2ccc(Cl)c(Cl)c2)Cc2c1c(=O)c1cc(Cl)ccc1n2O (centres undefined),6.1,,,,5,3,5,2.5,9.9 and 8.3

SMILES,Delta mean survival time [1],Delta mean survival time [2],Delta mean survival time [3],Delta mean survival time [4],No. of cured mice [5],No. of cured mice [6],No. of cured mice [7],Delta mean survival time [8],Delta mean survival time ([4]; 80 mg/kg)
O=C1CC(c2ccc(C(F)(F)F)cc2)Cc2nc3cc(Cl)ccc3c(O)c21 (centres undefined),-0.4,0.2,0.4,,,,,,
CN(C)CCC/N=C1\CC(c2ccccc2Cl)Cc2nc3ccc(Cl)cc3c(O)c21 (centres undefined),5.6,11.3,,6.3,5,2,5,,
CSc1ccc(C2CC(=O)c3c(nc4ccc(Cl)cc4c3O)C2)cc1 (centres undefined),4.4,8.6,12.4,,,,,,
O=C1CC(c2ccc(C(F)(F)F)cc2)Cc2nc3c(Cl)cc(Cl)cc3c(O)c21 (centres undefined),-0.2,0.4,0,,,,,,
CN(C)CCC/N=C1\CC(c2cccc(C(F)(F)F)c2)Cc2c1c(=O)c1cc(Cl)ccc1n2O (centres undefined),6.9,12.4,,9.6,5,4,5,4.8,
CN(C)CCCCCCC/N=C1\CC(c2ccc(Cl)c(Cl)c2)Cc2c1c(=O)c1cc(Cl)ccc1n2O (centres undefined),6.5,,,11.3,5,5,5,,
O=c1c2c(n(O)c3ccc(Cl)cc13)CC(c1ccc(Cl)c(Cl)c1)C/C2=N\CCCN1CCCCC1 (centres undefined),5.9,8.7,,9.2,5,4,5,,
O=C1CC(c2ccc(C(F)(F)F)cc2)Cc2nc3c(Br)cc(Br)cc3c(O)c21 (centres undefined),0.6,0.2,0,,,,,,
CN(C)CCC/N=C1\CC(C)(C)Cc2c1c(=O)c1cc(Cl)ccc1n2O,0.2,0.4,2.8,,,,,,
O=C1CC(c2ccncc2)Cc2nc3ccc(Cl)cc3c(O)c21 (centres undefined),0.2,0.8,2.2,,,,,,
O=C1CC(c2ccc(Cl)cc2Cl)Cc2nc3cc(Cl)ccc3c(O)c21 (centres undefined),-0.1,0.1,1.3,,,,,,
CCCC/N=C1\CC(c2ccc(C(F)(F)F)cc2)Cc2nc3ccc(Cl)cc3c(O)c21 (centres undefined),6,10.1,,,5,1,,,
O=C1CC(c2ccc(Cl)c(Cl)c2)Cc2c1c(=O)c1cc(Cl)ccc1n2O (centres undefined),5,11,,10.8,5,2,5,3.2,
CN(C)CCC/N=C1\CC(c2ccc(C(F)(F)F)cc2)Cc2nc3ccc(C(F)(F)F)cc3c(O)c21 (centres undefined),3.1,7.1,,,5,,,,
COc1ccc2nc3c(c(O)c2c1)/C(=N/CCCN(C)C)CC(c1ccc(C(F)(F)F)cc1)C3 (centres undefined),5.5,8.7,,6.1,5,2,5,0.7,
O=C1CC(c2ccc(C(F)(F)F)cc2)Cc2nc3cccc(Cl)c3c(O)c21 (centres undefined),8.7,,,,5,5,,,
CN(C)CCC/N=C1\CC(c2ccc(C(F)(F)F)cc2)Cc2nc3c(Br)cc(Br)cc3c(O)c21 (centres undefined),0.2,0.2,0.4,,,,,,
